Measurements published in ChEMBL document CHEMBL1221233, “4''-O-(omega-Quinolylamino-alkylamino)propionyl derivatives of selected macrolides with the activity against the key erythromycin resistant respiratory pathogens” (2010).
≈ marks a conversion by molar mass, not a printed value.

Tests used:
Type in all cases: functional
[1] = system: Streptococcus pyogenes; experiment: Antibacterial activity against constitutive MLS resistance sStreptococcus pyogenes 166 GR-Micro by broth microdilution method
In short: (§1)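 MIC by CLSI broth microdilution. In the streptococcal medium, 5% horse serum replaced lysed blood. Compounds were tested as two-fold serial dilutions. Strains were first grown on Columbia agar with 5% sheep blood. The MIC was read as the lowest concentration inhibiting growth.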

[2] = system: Streptococcus pneumoniae; experiment: Antibacterial activity against efflux-mediated macrolide-resistance Streptococcus pneumoniae Ci137 by broth microdilution method; in short: as §1
[3] = system: Streptococcus pneumoniae; experiment: Antibacterial activity against constitutive MLS resistance Streptococcus pneumoniae 58 by broth microdilution method; in short: as §1
[4] = system: Staphylococcus aureus; experiment: Antibacterial activity against efflux-mediated macrolide-resistance Staphylococcus aureus PK1 by broth microdilution method
In short: (§2)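 Staphylococci were grown on Mueller-Hinton agar and then tested by CLSI-guideline broth microdilution against two-fold serial dilutions of compound. The result was recorded as the minimum inhibitory concentration.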

[5] = system: Streptococcus pyogenes; experiment: Antibacterial activity against efflux-mediated macrolide-resistance Streptococcus pyogenes 2 Finland by broth microdilution method; in short: as §1
[6] = system: Streptococcus pneumoniae; experiment: Antibacterial activity against inducible resistance to macrolide and constitutive resistance to lincosamide Streptococcus pneumoniae 134 GR M by broth microdilution method; in short: as §1
[7] = system: Haemophilus influenzae; experiment: Antibacterial activity against Haemophilus influenzae ATCC 49247 by broth microdilution method
In short: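 MIC by broth microdilution following CLSI guidelines, expressed in units of lg/mL. Twofold dilutions prepared in 96-well plates. H. influenzae grown on Mueller-Hinton chocolate agar before testing.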

[8] = system: Staphylococcus aureus; experiment: Antibacterial activity against inducible resistance to macrolide, licosamide and streptogramin Staphylococcus aureus 90256 by broth microdilution method; in short: as §2

CC[C@H]1OC(=O)[C@H](C)[C@@H](O[C@H]2C[C@@](C)(OC)[C@@H](OC(=O)CCNCCCCNc3ccc4c(=O)c(C(=O)O)cn(C)c4c3)[C@H](C)O2)[C@H](C)[C@@H](O[C@@H]2O[C@H](C)C[C@H](N(C)C)[C@H]2O)[C@](C)(O)C[C@@H](C)NC(=O)[C@H](C)[C@@H](O)[C@]1(C)O
MIC [1]: 32 µg/mL (≈ 29.3 µM) | MIC [2]: 4 µg/mL (≈ 3.66 µM) | MIC [3]: 32 µg/mL (≈ 29.3 µM) | MIC [4]: 16 µg/mL (≈ 14.6 µM) | MIC [5]: 8 µg/mL (≈ 7.32 µM) | MIC [6]: 16 µg/mL (≈ 14.6 µM) | MIC [7]: > 32 µg/mL | MIC [8]: > 32 µg/mL

CC[C@H]1OC(=O)[C@H](C)[C@@H](O[C@H]2C[C@@](C)(OC)[C@@H](OC(=O)CCN(C)CCNc3cc4c(cc3F)c(=O)c(C(=O)O)cn4C3CC3)[C@H](C)O2)[C@H](C)[C@@H](O[C@@H]2O[C@H](C)C[C@H](N(C)C)[C@H]2O)[C@](C)(O)C[C@@H](C)CN(C)[C@H](C)[C@H]2OC(=O)O[C@@]21C
MIC [1]: 16 µg/mL (≈ 13.9 µM) | MIC [2]: ≤ 0.125 µg/mL | MIC [3]: 1 µg/mL (≈ 0.871 µM) | MIC [4]: 2 µg/mL (≈ 1.74 µM) | MIC [5]: ≤ 0.125 µg/mL | MIC [6]: 2 µg/mL (≈ 1.74 µM) | MIC [7]: 8 µg/mL (≈ 6.97 µM) | MIC [8]: 4 µg/mL (≈ 3.48 µM)

CC[C@H]1OC(=O)[C@H](C)[C@@H](O[C@H]2C[C@@](C)(OC)[C@@H](OC(=O)CCN(C)CCNc3ccc4c(c3)c(=O)c(C(=O)O)cn4C3CC3)[C@H](C)O2)[C@H](C)[C@@H](O[C@@H]2O[C@H](C)C[C@H](N(C)C)[C@H]2O)[C@](C)(O)C[C@@H](C)CN(C)[C@H](C)[C@@H](O)[C@]1(C)O
MIC [1]: ≤ 0.125 µg/mL | MIC [2]: ≤ 0.125 µg/mL | MIC [3]: ≤ 0.125 µg/mL | MIC [4]: 1 µg/mL (≈ 0.905 µM) | MIC [5]: 0.5 µg/mL (≈ 0.453 µM) | MIC [6]: 0.25 µg/mL (≈ 0.226 µM) | MIC [7]: 4 µg/mL (≈ 3.62 µM) | MIC [8]: 1 µg/mL (≈ 0.905 µM)

CC[C@H]1OC(=O)[C@H](C)[C@@H](O[C@H]2C[C@@](C)(OC)[C@@H](OC(=O)CCNCCNc3ccc4c(=O)c(C(=O)O)cn(C5CC5)c4c3)[C@H](C)O2)[C@H](C)[C@@H](O[C@@H]2O[C@H](C)C[C@H](N(C)C)[C@H]2O)[C@](C)(O)C[C@@H](C)CN(C)[C@H](C)[C@@H](O)[C@]1(C)O
MIC [1]: ≤ 0.125 µg/mL | MIC [2]: ≤ 0.125 µg/mL | MIC [3]: ≤ 0.125 µg/mL | MIC [4]: 1 µg/mL (≈ 0.917 µM) | MIC [5]: ≤ 0.125 µg/mL | MIC [6]: ≤ 0.125 µg/mL | MIC [7]: 4 µg/mL (≈ 3.67 µM) | MIC [8]: 2 µg/mL (≈ 1.83 µM)

CC[C@H]1OC(=O)[C@H](C)[C@@H](O[C@H]2C[C@@](C)(OC)[C@@H](OC(=O)CCN(C)CCNc3cc4c(=O)c(C(=O)O)cn(C5CC5)c4cc3Cl)[C@H](C)O2)[C@H](C)[C@@H](O[C@@H]2O[C@H](C)C[C@H](N(C)C)[C@H]2O)[C@](C)(O)C[C@@H](C)CN(C)[C@H](C)[C@@H](O)[C@]1(C)O
MIC [1]: ≤ 0.125 µg/mL | MIC [2]: ≤ 0.125 µg/mL | MIC [3]: ≤ 0.125 µg/mL | MIC [4]: 0.5 µg/mL (≈ 0.439 µM) | MIC [5]: ≤ 0.125 µg/mL | MIC [6]: ≤ 0.125 µg/mL | MIC [7]: 1 µg/mL (≈ 0.878 µM) | MIC [8]: 0.5 µg/mL (≈ 0.439 µM)

CC[C@H]1OC(=O)[C@H](C)[C@@H](O[C@H]2C[C@@](C)(OC)[C@@H](OC(=O)CCNCCNc3ccc4c(=O)c(C(=O)O)cn(CC)c4c3)[C@H](C)O2)[C@H](C)[C@@H](O[C@@H]2O[C@H](C)C[C@H](N(C)C)[C@H]2O)[C@](C)(O)C[C@@H](C)C(=O)[C@H](C)[C@@H](O)[C@]1(C)O
MIC [1]: ≤ 0.125 µg/mL | MIC [2]: ≤ 0.125 µg/mL | MIC [3]: ≤ 0.125 µg/mL | MIC [4]: 0.5 µg/mL (≈ 0.47 µM) | MIC [5]: ≤ 0.125 µg/mL | MIC [6]: ≤ 0.125 µg/mL | MIC [7]: 2 µg/mL (≈ 1.88 µM) | MIC [8]: 1 µg/mL (≈ 0.94 µM)

CC[C@H]1OC(=O)[C@H](C)[C@@H](O[C@H]2C[C@@](C)(OC)[C@@H](OC(=O)CCNCCNc3ccc4c(=O)c(C(=O)O)cn(C)c4c3)[C@H](C)O2)[C@H](C)[C@@H](O[C@@H]2O[C@H](C)C[C@H](N(C)C)[C@H]2O)[C@](C)(O)C[C@@H](C)C(=O)[C@H](C)[C@@H](O)[C@]1(C)O
MIC [1]: ≤ 0.125 µg/mL | MIC [2]: ≤ 0.125 µg/mL | MIC [3]: ≤ 0.125 µg/mL | MIC [4]: 1 µg/mL (≈ 0.953 µM) | MIC [5]: 1 µg/mL (≈ 0.953 µM) | MIC [6]: ≤ 0.125 µg/mL | MIC [7]: 8 µg/mL (≈ 7.62 µM) | MIC [8]: 4 µg/mL (≈ 3.81 µM)

CC[C@H]1OC(=O)[C@H](C)[C@@H](O[C@H]2C[C@@](C)(OC)[C@@H](OC(=O)CCNCCNc3ccc4c(=O)c(C(=O)O)cn(CC)c4c3)[C@H](C)O2)[C@H](C)[C@@H](O[C@@H]2O[C@H](C)C[C@H](N(C)C)[C@H]2O)[C@](C)(O)C[C@@H](C)CN(C)[C@H](C)[C@@H](O)[C@]1(C)O
MIC [1]: ≤ 0.125 µg/mL | MIC [2]: ≤ 0.125 µg/mL | MIC [3]: ≤ 0.125 µg/mL | MIC [4]: 2 µg/mL (≈ 1.85 µM) | MIC [5]: ≤ 0.125 µg/mL | MIC [6]: ≤ 0.125 µg/mL | MIC [7]: 4 µg/mL (≈ 3.71 µM) | MIC [8]: 4 µg/mL (≈ 3.71 µM)

CC[C@H]1OC(=O)[C@H](C)C(=O)[C@H](C)[C@@H](O[C@@H]2O[C@H](C)C[C@H](N(C)C)[C@H]2O)[C@](C)(OC)C[C@@H](C)C(=O)[C@H](C)[C@H]2N(CCCCn3cnc(-c4cccnc4)c3)C(=O)O[C@]12C [TELITHROMYCIN]
MIC [1]: 16 µg/mL (≈ 19.7 µM) | MIC [2]: 0.25 µg/mL (≈ 0.308 µM) | MIC [3]: 0.25 µg/mL (≈ 0.308 µM) | MIC [4]: ≤ 0.125 µg/mL | MIC [5]: 0.5 µg/mL (≈ 0.616 µM) | MIC [6]: 0.25 µg/mL (≈ 0.308 µM) | MIC [7]: 2 µg/mL (≈ 2.46 µM) | MIC [8]: ≤ 0.125 µg/mL

CC[C@H]1OC(=O)[C@H](C)[C@@H](O[C@H]2C[C@@](C)(OC)[C@@H](OC(=O)CCNCCNc3ccc4c(c3)c(=O)c(C(=O)O)cn4C3CC3)[C@H](C)O2)[C@H](C)[C@@H](O[C@@H]2O[C@H](C)C[C@H](N(C)C)[C@H]2O)[C@](C)(O)C[C@@H](C)CN(C)[C@H](C)[C@H]2OC(=O)O[C@@]21C
MIC [1]: ≤ 0.125 µg/mL | MIC [2]: ≤ 0.125 µg/mL | MIC [3]: 0.25 µg/mL (≈ 0.224 µM) | MIC [4]: 1 µg/mL (≈ 0.896 µM) | MIC [5]: 0.25 µg/mL (≈ 0.224 µM) | MIC [6]: 0.25 µg/mL (≈ 0.224 µM) | MIC [7]: 2 µg/mL (≈ 1.79 µM) | MIC [8]: 2 µg/mL (≈ 1.79 µM)

CC[C@H]1OC(=O)[C@H](C)[C@@H](O[C@H]2C[C@@](C)(OC)[C@@H](OC(=O)CCNCCNc3cc4c(cc3F)c(=O)c(C(=O)O)cn4C3CC3)[C@H](C)O2)[C@H](C)[C@@H](O[C@@H]2O[C@H](C)C[C@H](N(C)C)[C@H]2O)[C@](C)(O)C[C@@H](C)CN(C)[C@H](C)[C@@H](O)[C@]1(C)O
MIC [1]: 2 µg/mL (≈ 1.8 µM) | MIC [2]: 0.25 µg/mL (≈ 0.226 µM) | MIC [3]: 0.25 µg/mL (≈ 0.226 µM) | MIC [4]: 0.5 µg/mL (≈ 0.451 µM) | MIC [5]: 1 µg/mL (≈ 0.902 µM) | MIC [6]: 1 µg/mL (≈ 0.902 µM) | MIC [7]: 2 µg/mL (≈ 1.8 µM) | MIC [8]: 0.5 µg/mL (≈ 0.451 µM)

CC[C@H]1OC(=O)[C@H](C)[C@@H](O[C@H]2C[C@@](C)(OC)[C@@H](OC(=O)CCNCCNc3ccc4c(=O)c(C(=O)O)cn(C5CC5)c4c3)[C@H](C)O2)[C@H](C)[C@@H](O[C@@H]2O[C@H](C)C[C@H](N(C)C)[C@H]2O)[C@](C)(O)C[C@@H](C)NC(=O)[C@H](C)[C@@H](O)[C@]1(C)O
MIC [1]: 32 µg/mL (≈ 29.3 µM) | MIC [2]: ≤ 0.125 µg/mL | MIC [3]: 32 µg/mL (≈ 29.3 µM) | MIC [4]: 64 µg/mL (≈ 58.7 µM) | MIC [5]: ≤ 0.125 µg/mL | MIC [6]: 64 µg/mL (≈ 58.7 µM) | MIC [7]: 8 µg/mL (≈ 7.34 µM) | MIC [8]: 64 µg/mL (≈ 58.7 µM)

CC[C@H]1OC(=O)[C@H](C)[C@@H](O[C@H]2C[C@@](C)(OC)[C@@H](O)[C@H](C)O2)[C@H](C)[C@@H](O[C@@H]2O[C@H](C)C[C@H](N(C)C)[C@H]2O)[C@](C)(O)C[C@@H](C)CN(C)[C@H](C)[C@@H](O)[C@]1(C)O [AZITHROMYCIN]
MIC [1]: > 64 µg/mL | MIC [2]: 8 µg/mL (≈ 10.7 µM) | MIC [3]: > 64 µg/mL | MIC [4]: > 64 µg/mL | MIC [5]: 8 µg/mL (≈ 10.7 µM) | MIC [6]: > 64 µg/mL | MIC [7]: 1 µg/mL (≈ 1.34 µM) | MIC [8]: > 64 µg/mL
